≈ marks a conversion by molar mass, not a printed value. Calls of active or inactive are those of the source. No cut-off for these calls is given here.
Assays:
[1] = target: Tubulin beta chain (Sus scrofa) (UniProt P02554); assay: Stimulation of MAP-rich pig beta-tubulin polymerization at 25 ug/mL by microtiter plate-based light scattering assay
How it was run: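 MAP-rich porcine tubulin (70% β-tubulin, 30% MAPs) at 2 mg/mL with 1 mM GTP. Buffer was 80 mM PIPES·NaOH pH 7.0, 2 mM MgCl₂, 1 mM EGTA. Light scattering was followed as A340 continuously at 37 °C for 60 min, against a DMSO vehicle.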

[2] = tested on: Enterococcus faecalis; assay: microbe, parasite or virus in culture; assay type: functional; conditions: ATCC 51575, 24 h
[3] = tested on: Enterococcus faecalis; assay: microbe, parasite or virus in culture; assay type: functional; conditions: ATCC 19433, 24 h
[4] = tested on: Enterococcus faecalis; assay: Stimulation of Enterococcus faecalis FtsZ self-polymerization at 40 ug/mL by microtiter plate-based light scattering assay
How it was run: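 Purified E. faecalis FtsZ (10 μM) mixed with compound (0–40 μg/mL) and 1 mM GTP in 50 mM Tris-HCl pH 7.4, 50 mM KCl, 2 mM magnesium acetate, 10 mM CaCl2. Polymerization followed continuously as light scattering (A340) at 25 °C over 400 min.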

[5] = tested on: Staphylococcus aureus; assay: microbe, parasite or virus in culture; assay type: functional; conditions: 8325-4, 24 h
[6] = tested on: Staphylococcus aureus; assay: Antimicrobial activity against methicillin-resistant Staphylococcus aureus Mu3 incubated for 24 hrs by broth microdilution method; assay type: functional; conditions: Mu3, 24 h
[7] = tested on: Staphylococcus aureus; assay: microbe, parasite or virus in culture; assay type: functional; conditions: ATCC 33591, 24 h
[8] = tested on: Staphylococcus aureus; assay: microbe, parasite or virus in culture; assay type: functional; conditions: ATCC 49951, 24 h
[9] = tested on: Staphylococcus aureus; assay: microbe, parasite or virus in culture; assay type: functional; conditions: 8325-4, 24 h; remark: listed apart in the source
[10] = target: T1, Cell division protein FtsZ (Staphylococcus aureus) (UniProt P0A031); assay: Stimulation of Staphylococcus aureus FtsZ self-polymerization at 40 ug/mL by microtiter plate-based light scattering assay
T1 sequence (whole entry): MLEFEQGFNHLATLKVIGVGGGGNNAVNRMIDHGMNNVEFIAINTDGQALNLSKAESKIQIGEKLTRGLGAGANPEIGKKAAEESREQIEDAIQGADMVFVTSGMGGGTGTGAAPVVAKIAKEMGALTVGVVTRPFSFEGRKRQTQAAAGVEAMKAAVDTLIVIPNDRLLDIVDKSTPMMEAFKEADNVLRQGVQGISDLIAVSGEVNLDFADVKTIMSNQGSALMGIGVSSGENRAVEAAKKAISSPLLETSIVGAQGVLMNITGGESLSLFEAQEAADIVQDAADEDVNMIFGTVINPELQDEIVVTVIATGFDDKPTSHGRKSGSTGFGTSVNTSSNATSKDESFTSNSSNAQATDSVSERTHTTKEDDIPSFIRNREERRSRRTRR

[11] = tested on: Escherichia coli; assay: Antimicrobial activity against Escherichia coli N43 expressing AcrAB efflux pump mutant incubated for 24 hrs by broth microdilution method; assay type: functional; conditions: N43, 24 h
[12] = tested on: Escherichia coli; assay: Antimicrobial activity against Escherichia coli W4573 incubated for 24 hrs by broth microdilution method; assay type: functional; conditions: W4573, 24 h
How it was run: (§1)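 CLSI broth microdilution. Log-phase bacteria at 10⁵ CFU/mL were exposed to 2-fold serial dilutions (64 to 0.016 μg/mL) in cation-adjusted Mueller-Hinton broth, 5% defibrinated sheep blood added for Streptococcus. Incubated aerobically 24 h at 37 °C. Growth read as OD600; MIC taken as the lowest concentration giving 90% growth inhibition.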

[13] = tested on: Escherichia coli; assay: Antimicrobial activity against ESBL producing Escherichia coli ATCC BAA-201 expressing TEM3 lactamase incubated for 24 hrs by broth microdilution method; assay type: functional; conditions: ATCC BAA-201, 24 h; how it was run: as §1
[14] = target: T2, Cell division protein FtsZ (Escherichia coli K-12) (UniProt P0A9A6); assay: Stimulation of Escherichia coli FtsZ self-polymerization at 40 ug/mL by microtiter plate-based light scattering assay
T2 sequence (whole entry): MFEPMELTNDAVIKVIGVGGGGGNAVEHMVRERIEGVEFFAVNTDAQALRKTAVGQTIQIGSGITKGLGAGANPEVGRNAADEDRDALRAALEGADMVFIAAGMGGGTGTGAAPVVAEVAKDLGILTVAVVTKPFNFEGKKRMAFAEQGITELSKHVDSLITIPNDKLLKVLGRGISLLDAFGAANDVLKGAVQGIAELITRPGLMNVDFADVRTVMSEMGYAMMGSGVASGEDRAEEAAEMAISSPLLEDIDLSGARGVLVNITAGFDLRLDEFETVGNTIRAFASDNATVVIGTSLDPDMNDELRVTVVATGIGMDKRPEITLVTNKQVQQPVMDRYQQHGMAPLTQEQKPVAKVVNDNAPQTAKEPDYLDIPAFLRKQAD

[15] = target: T3, Cell division protein FtsZ (Staphylococcus aureus, UniProt P0A031); assay: Binding affinity to Staphylococcus aureus FtsZ expressed in Escherichia coli BL21 (DE3) at 25 degC by fluorescence anisotropy assay
T3 sequence (P0A031 whole entry): T1 sequence (whole entry)
How it was run: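 Intrinsic compound fluorescence anisotropy. Compound at 5 μM was titrated with 0–25 μM FtsZ in 50 mM Tris·HCl pH 7.4, 50 mM KCl, 2 mM magnesium acetate. Samples were incubated 5 min at 25 °C, excited at 245 nm with emission at 318 nm, and G-corrected. Runs were in triplicate and averaged. Kd was obtained by nonlinear least-squares fit. SaFtsZ was expressed in E. coli BL21(DE3) and purified by ammonium sulfate, MonoQ and Superdex-200.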

[16] = target: T4, Cell division protein FtsZ (Escherichia coli K-12, UniProt P0A9A6); assay: Binding affinity to Escherichia coli FtsZ at 25 degC by fluorescence anisotropy assay
T4 sequence (P0A9A6 whole entry): T2 sequence (whole entry)

[17] = Binding affinity to Enterococcus faecalis FtsZ at 25 degC by fluorescence anisotropy assay
[18] = tested on: Staphylococcus aureus; assay: Antimicrobial effect against 3x10^9 CFU/ml methicillin-sensitive Staphylococcus aureus 8325-4 at 4 to 32 times MIC assessed as incidence of colonies growth measured after 24 incubation by large inoculation approach based drug resistance detection method; assay type: functional, organism-based
How it was run: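 Inoculum count checked on nonselective plates. Incubated at 37 °C and examined after 24 h and daily thereafter. Mutation frequency = colonies on selective plates / total bacteria plated.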

[19] = tested on: Enterococcus faecalis; assay: Binding affinity to Enterococcus faecalis FtsZ by fluorescence anisotropy BoGTPgammaS competition assay
How it was run: (§2)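 Competition with fluorescent BoGTPγS. BoGTPγS (1 μM final) was mixed with 5 μM FtsZ and compound or unlabeled GTP at 0–40 μM. Buffer was 50 mM Tris·HCl pH 7.4, 50 mM KCl, 2 mM magnesium acetate. After 5 min at 25 °C, anisotropy was read at excitation 488 nm and emission 510 nm, in triplicate and averaged.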

[20] = target: T2, Cell division protein FtsZ (Escherichia coli K-12); assay: Binding affinity to Escherichia coli FtsZ by fluorescence anisotropy BoGTPgammaS competition assay; how it was run: as §2
[21] = target: T1, Cell division protein FtsZ (Staphylococcus aureus); assay: Binding affinity to Staphylococcus aureus FtsZ expressed in Escherichia coli BL21 (DE3) by fluorescence anisotropy BoGTPgammaS competition assay; how it was run: as §2
[22] = target: Tubulin beta chain (Sus scrofa) (UniProt P02554); conditions: 10 ug/mL

Tubulin beta chain (Sus scrofa), sequence (P02554 whole entry): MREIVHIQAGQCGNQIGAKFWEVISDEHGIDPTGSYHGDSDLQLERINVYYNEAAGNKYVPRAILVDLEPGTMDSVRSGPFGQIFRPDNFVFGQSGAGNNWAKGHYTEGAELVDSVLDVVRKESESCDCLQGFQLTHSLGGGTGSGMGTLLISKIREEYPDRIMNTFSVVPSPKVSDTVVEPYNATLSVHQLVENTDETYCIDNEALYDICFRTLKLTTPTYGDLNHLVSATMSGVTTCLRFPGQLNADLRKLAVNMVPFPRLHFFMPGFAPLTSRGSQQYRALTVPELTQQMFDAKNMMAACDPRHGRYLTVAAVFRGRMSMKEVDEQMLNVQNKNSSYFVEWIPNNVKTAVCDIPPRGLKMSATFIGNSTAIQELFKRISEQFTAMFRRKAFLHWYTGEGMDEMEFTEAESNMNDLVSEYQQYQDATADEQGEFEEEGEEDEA

SMILES: CC(=O)O[C@H]1C(=O)[C@@]2(C)[C@H]([C@H](OC(=O)c3ccccc3)[C@]3(O)C[C@H](OC(=O)[C@H](O)[C@@H](NC(=O)c4ccccc4)c4ccccc4)C(C)=C1C3(C)C)[C@]1(OC(C)=O)CO[C@@H]1C[C@@H]2O
- Activity [1]: Active

SMILES: CN[C@H](CC(C)C)C(=O)N[C@H]1C(=O)N[C@@H](CC(N)=O)C(=O)N[C@H]2C(=O)N[C@H]3C(=O)N[C@H](C(=O)N[C@H](C(=O)O)c4cc(O)cc(O)c4-c4cc3ccc4O)[C@H](O)c3ccc(c(Cl)c3)Oc3cc2cc(c3O[C@@H]2O[C@H](CO)[C@@H](O)[C@H](O)[C@H]2O[C@H]2C[C@](C)(N)[C@H](O)[C@H](C)O2)Oc2ccc(cc2Cl)[C@H]1O.Cl [VANCOMYCIN HYDROCHLORIDE]
- MIC [2]: > 64 µg/mL
- MIC [3]: 1 µg/mL
- Activity [4]: inactive
- MBC [5]: 1 µg/mL

SMILES: Cc1onc(-c2ccccc2Cl)c1C(=O)N[C@@H]1C(=O)N2[C@@H]1SC(C)(C)[C@@H]2C(=O)[O-].[Na+] [OXACILLIN SODIUM SALT]
- MIC [2]: 64 µg/mL
- MIC [3]: 8 µg/mL
- MIC [6]: > 64 µg/mL
- MIC [7]: > 64 µg/mL
- MIC [8]: 0.25 µg/mL
- MIC [9]: 0.063 µg/mL
- Activity [10]: inactive

SMILES: CC(C)(C)c1ccc(-c2cc(CNC(=N)N)ncn2)cc1
- MIC [11]: 32 µg/mL (≈ 113 µM)
- MIC [12]: > 64 µg/mL
- MIC [13]: > 64 µg/mL
- MIC [2]: > 64 µg/mL
- MIC [3]: > 64 µg/mL
- MIC [6]: 32 µg/mL (≈ 113 µM)
- MIC [7]: 64 µg/mL (≈ 226 µM)
- MIC [8]: 32 µg/mL (≈ 113 µM)
- MIC [9]: 64 µg/mL (≈ 226 µM)
- Activity [4]: inactive
- Activity [14]: inactive
- Activity [10]: inactive
- Kd [15]: Not Active
- Kd [16]: Not Active
- Kd [17]: Not Active

SMILES: CO[C@H]1/C=C/O[C@@]2(C)Oc3c(C)c(O)c4c(O)c(c(/C=N/N5CCN(C)CC5)c(O)c4c3C2=O)NC(=O)/C(C)=C\C=C\[C@H](C)[C@H](O)[C@@H](C)[C@@H](O)[C@@H](C)[C@H](OC(C)=O)[C@@H]1C
- Activity [18]: inactive

SMILES: CC(C)(C)c1ccc(-c2ccnc(CNC(=N)N)c2)cc1
- MIC [11]: 8 µg/mL (≈ 28.3 µM)
- MIC [12]: 64 µg/mL (≈ 227 µM)
- MIC [13]: 64 µg/mL (≈ 227 µM)
- MIC [2]: 64 µg/mL (≈ 227 µM)
- MIC [3]: 32 µg/mL (≈ 113 µM)
- MIC [6]: 8 µg/mL (≈ 28.3 µM)
- MIC [7]: 16 µg/mL (≈ 56.7 µM)
- MIC [8]: 8 µg/mL (≈ 28.3 µM)
- MIC [9]: 8 µg/mL (≈ 28.3 µM)
- Activity [4]: inactive
- Activity [14]: inactive
- Activity [10]: inactive
- Kd [15]: Not Active
- Kd [16]: Not Active
- Kd [17]: Not Active

SMILES: CCC[C@@H]1C[C@@H](C(=O)N[C@@H]([C@H]2O[C@H](SC)[C@H](O)[C@@H](O)[C@H]2O)[C@H](C)Cl)N(C)C1.Cl [CLINDAMYCIN HYDROCHLORIDE]
- MIC [2]: > 64 µg/mL
- MIC [3]: 2 µg/mL
- MIC [6]: > 64 µg/mL
- MIC [7]: > 64 µg/mL
- MIC [8]: 0.063 µg/mL
- MIC [9]: 0.031 µg/mL
- Activity [10]: inactive

SMILES: Nc1nc(=O)c2ncn([C@@H]3O[C@H](COP(=O)(O)OP(=O)(O)OP(=O)(O)O)[C@@H](O)C3O)c2[nH]1 (single isomer, unassigned)
- Activity [19]: Dose-dependent effect
- Activity [20]: Dose-dependent effect
- Activity [21]: Dose-dependent effect

SMILES: CC[C@H]1OC(=O)[C@H](C)[C@@H](O[C@H]2C[C@@](C)(OC)[C@@H](O)[C@H](C)O2)[C@H](C)[C@@H](O[C@@H]2O[C@H](C)C[C@H](N(C)C)[C@H]2O)[C@](C)(O)C[C@@H](C)C(=O)[C@H](C)[C@@H](O)[C@]1(C)O [ERYTHROMYCIN]
- MIC [2]: > 64 µg/mL
- MIC [3]: 1 µg/mL (≈ 1.36 µM)
- MIC [6]: > 64 µg/mL
- MIC [7]: > 64 µg/mL
- MIC [8]: 0.25 µg/mL (≈ 0.341 µM)
- MIC [9]: 0.125 µg/mL (≈ 0.17 µM)
- MBC [5]: 32 µg/mL (≈ 43.6 µM)

SMILES: COC(=O)Nc1nc2cc(C(=O)c3cccs3)ccc2[nH]1
- inhibition [22]: Active

SMILES: CC1(C)S[C@@H]2[C@H](NC(=O)[C@H](N)c3ccccc3)C(=O)N2[C@H]1C(=O)[O-].[Na+] [AMPICILLIN SODIUM]
- MIC [12]: 4 µg/mL
- MIC [13]: > 64 µg/mL
- Activity [14]: inactive

SMILES: NCC[C@H](O)C(=O)N[C@@H]1C[C@H](N)[C@@H](O[C@H]2O[C@H](CN)[C@@H](O)[C@H](O)[C@H]2O)[C@H](O)[C@H]1O[C@H]1O[C@H](CO)[C@@H](O)[C@H](N)[C@H]1O.O=S(=O)(O)O
- MIC [11]: 1 µg/mL
- MIC [12]: 2 µg/mL
- MIC [13]: > 64 µg/mL

— ChEMBL document CHEMBL2176974, “A bactericidal guanidinomethyl biaryl that alters the dynamics of bacterial FtsZ polymerization” (J Med Chem, 2012)
